Test system: Fibroblast
Test: Multiplex assay against human fibroblast
Format: toxicity, cell-based
Outline: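 Live cells carried four stains from seeding: Hoechst33342, BioTracker Green Microtubule Cytoskeleton Dye, MitoTracker Red and Annexin V Alexa Fluor 680. They were imaged on a CQ1 microscope at 37°C and 5% CO2 after compound addition. Using CellPathfinder machine-learning gating, cells were split into Hoechst high-intensity objects or normal cells, normal cells into healthy, pyknosed or fragmented nuclei, and pyknosed cells into mitotic or apoptotic; tubulin, mitochondrial-mass and membrane-permeability phenotypes are per cents of healthy-nucleus cells.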

[1] = 12 h, 1 µM, compound concentration 1 uM, replicate 1
[2] = 12 h, 1 µM, compound concentration 1 uM, replicate 2
[3] = 12 h, 10 µM, compound concentration 10 uM, replicate 1
[4] = 12 h, 10 µM, compound concentration 10 uM, replicate 2
[5] = 24 h, 1 µM, compound concentration 1 uM, replicate 1
[6] = 24 h, 1 µM, compound concentration 1 uM, replicate 2
[7] = 24 h, 10 µM, compound concentration 10 uM, replicate 1
[8] = 24 h, 10 µM, compound concentration 10 uM, replicate 2
[9] = 48 h, 1 µM, compound concentration 1 uM, replicate 1
[10] = 48 h, 1 µM, compound concentration 1 uM, replicate 2
[11] = 48 h, 10 µM, compound concentration 10 uM, replicate 1
[12] = 48 h, 10 µM, compound concentration 10 uM, replicate 2

With COc1cc(C(=O)N2CC[C@@H](O)[C@@H](N)C2)cc2nc(-c3cc4ccccc4n3CC3CC3)n(C)c12.Cl the “Population Apoptotic (%)” value [1] was 21%, the “Population Fragmented Nuclei (%)” value [1] was 25% and the “Population Healthy Nuclei (%)” value [1] was 62%. For the same molecule, the “Population Hoechst High Intensity Objects (%)” value [1] was 2%, the “Population Membrane Permeable-Phenotype (%)” value [1] was 0% and the “Population Mitochondria Different-Phenotype (%)” value [1] was 4%. The “Population Mitotic Cells (%)” value [1] was 78%, the “Population Normal (%)” value [1] was 97% and the “Population Pyknosed Nuclei (%)” value [1] was 12%. The “Population Tubulin-Different-Phenotype (%)” value [1] was 55%, the “Total Cell Count” value [1] was 160 and the “Population Apoptotic (%)” value [2] was 48%. The “Population Fragmented Nuclei (%)” value [2] was 24%, the “Population Healthy Nuclei (%)” value [2] was 44% and the “Population Hoechst High Intensity Objects (%)” value [2] was 3%. The “Population Membrane Permeable-Phenotype (%)” value [2] was 10%, the “Population Mitochondria Different-Phenotype (%)” value [2] was 14% and the “Population Mitotic Cells (%)” value [2] was 51%. For the same molecule, the “Population Normal (%)” value [2] was 96%, the “Population Pyknosed Nuclei (%)” value [2] was 31% and the “Population Tubulin-Different-Phenotype (%)” value [2] was 69%. For the same molecule, the “Total Cell Count” value [2] was 130, the “Population Apoptotic (%)” value [3] was 60% and the “Population Fragmented Nuclei (%)” value [3] was 22%. The “Population Healthy Nuclei (%)” value [3] was 57%, the “Population Hoechst High Intensity Objects (%)” value [3] was 6% and the “Population Membrane Permeable-Phenotype (%)” value [3] was 0%. For the same molecule, the “Population Mitochondria Different-Phenotype (%)” value [3] was 34%, the “Population Mitotic Cells (%)” value [3] was 40% and the “Population Normal (%)” value [3] was 93%. For the same molecule, the “Population Pyknosed Nuclei (%)” value [3] was 19%, the “Population Tubulin-Different-Phenotype (%)” value [3] was 97% and the “Total Cell Count” value [3] was 271. For the same molecule, the “Population Apoptotic (%)” value [4] was 48%, the “Population Fragmented Nuclei (%)” value [4] was 30% and the “Population Healthy Nuclei (%)” value [4] was 44%. For the same molecule, the “Population Hoechst High Intensity Objects (%)” value [4] was 10%, the “Population Membrane Permeable-Phenotype (%)” value [4] was 2% and the “Population Mitochondria Different-Phenotype (%)” value [4] was 25%. For the same molecule, the “Population Mitotic Cells (%)” value [4] was 51%, the “Population Normal (%)” value [4] was 89% and the “Population Pyknosed Nuclei (%)” value [4] was 25%. For the same molecule, the “Population Tubulin-Different-Phenotype (%)” value [4] was 92%, the “Total Cell Count” value [4] was 179 and the “Population Apoptotic (%)” value [5] was 55%. The “Population Fragmented Nuclei (%)” value [5] was 24%, the “Population Healthy Nuclei (%)” value [5] was 62% and the “Population Hoechst High Intensity Objects (%)” value [5] was 3%. The “Population Membrane Permeable-Phenotype (%)” value [5] was 0%, the “Population Mitochondria Different-Phenotype (%)” value [5] was 5% and the “Population Mitotic Cells (%)” value [5] was 45%. For the same molecule, the “Population Normal (%)” value [5] was 96%, the “Population Pyknosed Nuclei (%)” value [5] was 13% and the “Population Tubulin-Different-Phenotype (%)” value [5] was 51%. The “Total Cell Count” value [5] was 158, the “Population Apoptotic (%)” value [6] was 60% and the “Population Fragmented Nuclei (%)” value [6] was 31%. For the same molecule, the “Population Healthy Nuclei (%)” value [6] was 36%, the “Population Hoechst High Intensity Objects (%)” value [6] was 4% and the “Population Membrane Permeable-Phenotype (%)” value [6] was 4%. The “Population Mitochondria Different-Phenotype (%)” value [6] was 20%, the “Population Mitotic Cells (%)” value [6] was 39% and the “Population Normal (%)” value [6] was 95%. The “Population Pyknosed Nuclei (%)” value [6] was 31%, the “Population Tubulin-Different-Phenotype (%)” value [6] was 79% and the “Total Cell Count” value [6] was 125. The “Population Apoptotic (%)” value [7] was 73%, the “Population Fragmented Nuclei (%)” value [7] was 15% and the “Population Healthy Nuclei (%)” value [7] was 68%. The “Population Hoechst High Intensity Objects (%)” value [7] was 7%, the “Population Membrane Permeable-Phenotype (%)” value [7] was 0% and the “Population Mitochondria Different-Phenotype (%)” value [7] was 55%. The “Population Mitotic Cells (%)” value [7] was 26%, the “Population Normal (%)” value [7] was 92% and the “Population Pyknosed Nuclei (%)” value [7] was 16%. For the same molecule, the “Population Tubulin-Different-Phenotype (%)” value [7] was 94%, the “Total Cell Count” value [7] was 274 and the “Population Apoptotic (%)” value [8] was 62%. For the same molecule, the “Population Fragmented Nuclei (%)” value [8] was 27%, the “Population Healthy Nuclei (%)” value [8] was 54% and the “Population Hoechst High Intensity Objects (%)” value [8] was 5%. For the same molecule, the “Population Membrane Permeable-Phenotype (%)” value [8] was 3%, the “Population Mitochondria Different-Phenotype (%)” value [8] was 41% and the “Population Mitotic Cells (%)” value [8] was 37%. For the same molecule, the “Population Normal (%)” value [8] was 94%, the “Population Pyknosed Nuclei (%)” value [8] was 17% and the “Population Tubulin-Different-Phenotype (%)” value [8] was 92%. The “Total Cell Count” value [8] was 174, the “Population Apoptotic (%)” value [9] was 80% and the “Population Fragmented Nuclei (%)” value [9] was 22%. For the same molecule, the “Population Healthy Nuclei (%)” value [9] was 67%, the “Population Hoechst High Intensity Objects (%)” value [9] was 6% and the “Population Membrane Permeable-Phenotype (%)” value [9] was 0%. For the same molecule, the “Population Mitochondria Different-Phenotype (%)” value [9] was 8%, the “Population Mitotic Cells (%)” value [9] was 20% and the “Population Normal (%)” value [9] was 93%. For the same molecule, the “Population Pyknosed Nuclei (%)” value [9] was 10%, the “Population Tubulin-Different-Phenotype (%)” value [9] was 44% and the “Total Cell Count” value [9] was 161. For the same molecule, the “Population Apoptotic (%)” value [10] was 64%, the “Population Fragmented Nuclei (%)” value [10] was 38% and the “Population Healthy Nuclei (%)” value [10] was 41%. The “Population Hoechst High Intensity Objects (%)” value [10] was 1%, the “Population Membrane Permeable-Phenotype (%)” value [10] was 3% and the “Population Mitochondria Different-Phenotype (%)” value [10] was 16%. For the same molecule, the “Population Mitotic Cells (%)” value [10] was 35%, the “Population Normal (%)” value [10] was 98% and the “Population Pyknosed Nuclei (%)” value [10] was 20%. For the same molecule, the “Population Tubulin-Different-Phenotype (%)” value [10] was 80%, the “Total Cell Count” value [10] was 153 and the “Population Apoptotic (%)” value [11] was 86%. For the same molecule, the “Population Fragmented Nuclei (%)” value [11] was 20%, the “Population Healthy Nuclei (%)” value [11] was 64% and the “Population Hoechst High Intensity Objects (%)” value [11] was 8%. The “Population Membrane Permeable-Phenotype (%)” value [11] was 0%, the “Population Mitochondria Different-Phenotype (%)” value [11] was 62% and the “Population Mitotic Cells (%)” value [11] was 13%. For the same molecule, the “Population Normal (%)” value [11] was 91%, the “Population Pyknosed Nuclei (%)” value [11] was 15% and the “Population Tubulin-Different-Phenotype (%)” value [11] was 94%. For the same molecule, the “Total Cell Count” value [11] was 256, the “Population Fragmented Nuclei (%)” value [12] was 32% and the “Population Healthy Nuclei (%)” value [12] was 55%. For the same molecule, the “Population Hoechst High Intensity Objects (%)” value [12] was 4%, the “Population Mitochondria Different-Phenotype (%)” value [12] was 36% and the “Population Normal (%)” value [12] was 95%. For the same molecule, the “Population Pyknosed Nuclei (%)” value [12] was 11% and the “Total Cell Count” value [12] was 193.

— ChEMBL document CHEMBL5058577, “EUbOPEN Chemogenomics Library 2 (Multiplex)” (2022)
